From PubChem BioAssay
Mdm2-MdmX inh: disrupts the human Mdm2-MdmX interaction | inhibition, % at 8 µM | 3% of 330,000 active | O15151+Q00987 | SaOS-2 split-luciferase Mdm2/MdmX complementation, luminescence;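 active means inhibition of at least 50% at 8 µM in the primary screen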
aSyn 5UTR inh: MLPCN primary screen, SNCA 5' untranslated region; 0.82% of 300,000 active; alpha-synuclein 5'UTR reporter, inhibitor activity; inhibition, % (tested at 7.5 µM); AID 1813; in the data active means inhibition above about 60%;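 further: H4 neuroglioblastoma cells stably carrying SNCA 5'UTR luciferase fusion; 0% = DMSO wells and 100% = positive control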
Jurkat NFkB inh: inhibitors of the PMA/ionomycin-induced NF-kB reporter in Jurkat cells | PMA/ionomycin-induced NF-kB luciferase reporter, luminescence | inhibition, % at 4 µM | 0.53% of 330,000 active | AID 435003; in the data active means inhibition above about 50%
VIM-2 inhibitor: inhibitors of Pseudomonas aeruginosa VIM-2 metallo-beta-lactamase. purified VIM-2, nitrocefin hydrolysis, epi-absorbance fluorescence. inhibition, % at 5.6 µM. AID 1527. 0.89% of 290,000 active;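 active means inhibition above the mean of all tested compounds plus 3 SD, cutoff set per screening run, cut at about 7.5% in these data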;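 further: red hydrolysis product quenches plate fluorescence so inhibitors raise well fluorescence; 0% = enzyme with DMSO and 100% = DMSO without enzyme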
IMP-1 inh: inhibitors of Pseudomonas aeruginosa IMP-1 metallo-beta-lactamase; AID 1556; purified IMP-1, nitrocefin hydrolysis, epi-absorbance fluorescence; 0.45% of 290,000 active; inhibition, % at 5.6 µM;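 active means inhibition above the mean plus 3 SD of all compounds in the same screening run, cut at about 4.5% in these data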;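 further: 0% = IMP-1 with DMSO and 100% = DMSO wells lacking enzyme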
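System: Purified IMP-1 | Read-out basis: Percent enzyme inhibition | Controls: IMP-1 with DMSO as 0%, enzyme-free DMSO as 100% | Replicates: One well per compound | Doses: 5.6 µM nominal single concentration | Detection: Epi-absorbance fluorescence, 480 nm excitation, 530 nm emission | Incubation: 25 °C, 15 min preincubation, 25 min reaction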
697 NFkB inh: lowers PMA/ionomycin-induced NF-kB signal in 697 B cells. inhibition, % at 4 µM. 0.33% of 330,000 active. 697 B-cell NF-kB luciferase reporter, 16 h; in the data active means inhibition above about 35%
Jurkat NFkB conf: inhibitors of the PMA/ionomycin-induced NF-kB reporter in Jurkat cells, retest. inhibition, % at 4 µM. 27% of 2,700 active. Jurkat NF-kB luciferase, 16 h. shares compounds with Jurkat NFkB inh;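 active means inhibition reaching about 45% at 4 µM in either replicate, limit read from the data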;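 further: plate controls were PMA/ionomycin stimulated DMSO wells for no effect and unstimulated DMSO wells for full effect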
An asterisk follows results filed as active; . = no result given. A selection: hits, their analogues and other compounds. The true share with any hit is near 4.7%.

SMILES	Mdm2-MdmX inh	aSyn 5UTR inh	Jurkat NFkB inh	VIM-2 inhibitor	IMP-1 inh	697 NFkB inh	Jurkat NFkB conf
CN(C)c1cccc(C(=O)Nc2nc3ccccc3[nH]2)c1	-74	36	-72	-3	-4	-158	.
O=C(Nc1nc2ccccc2[nH]1)c1cccc(Br)c1	-110	-30	-152	-4	-4	-207	-115
Cc1ccc(C(=O)NNC(=O)COC(=O)COc2ccccc2C#N)cc1	-12	.	-6	.	.	4	.
COc1ccc(OC)c(COC(=O)c2cc([N+](=O)[O-])ccc2N2CCOCC2)c1	12	.	52*	.	.	-38	30
Cc1onc(-c2ccccc2)c1C(=O)N1CCN(c2ccc([N+](=O)[O-])cc2)CC1	6	26	15	0	-1	-29	.
O=C(Nc1ccc(N2CCCCC2)cc1)c1ccc(F)cc1F	-88	-21	-175	-1	-2	-202	-69
NC(=O)C[C@H](N)c1cn([C@@H](CC(N)=O)C(=O)N2CCNCC2)nn1	-28	.	-8	.	.	10	.
COc1cc(C(=O)Nc2ccc3c(c2)Cc2ccccc2-3)cc(OC)c1OC	47	-8	54*	-3	0	-16	35
CCC(=O)N1CCc2cc(OC)c(OC)cc2C1COc1ccc(F)cc1 (stereo unspecified)	-5	27	64*	-1	-2	-13	-1
CN(C)c1ccc(/C=N\Nc2ccccn2)cc1	-115	-232	-185	0	-3	-193	-60
COc1ccc(C2C(C(=O)c3ccccc3)N3c4ccccc4C=CC3C2[N+](=O)[O-])cc1 (stereo unspecified)	.	.	.	0	1	.	.
O=C(NCCOc1ccccc1F)c1cc([N+](=O)[O-])ccc1N1CCOCC1	48	-36	57*	0	-3	-8	30
O=C(CN1C(=O)c2ccccc2C1=O)c1ccc(F)cc1	9	-6	-10	0	0	-36	.
c1ccc2cc(CCO[C@H]3CCCCO3)ncc2c1	2	.	-11	.	.	-131	.
O=[N+]([O-])c1ccc(C[n+]2cccc3c4ccccc4ccc32)cc1	19	17	11	-2	-3	2	.
CCOC(=O)Nc1sc(C)nc1-c1ccccc1	14	23	-5	-3	-3	-11	.
CCN1CCN(c2ccc(NC(=O)c3ccc4c(c3)OCCO4)cc2C)CC1	-27	.	-165	.	.	-76	-40
COC(=O)c1ccc(C(=O)NC2CCCc3c2cnn3-c2ccccc2F)nc1 (stereo unspecified)	42	41	56*	-1	-1	-44	24
CCOc1ccc(N2CC(C(=O)Oc3ccccc3)CC2=O)cc1 (stereo unspecified)	3	-2	-2	-3	-2	-5	.
O=C(O)CCC(=O)Nc1cccc(-c2nc3ccccc3o2)c1	5	11	-5	1	0	-2	.
COc1cc(C(=O)OCC(=O)Nc2sccc2C(N)=O)cc(OC)c1OC	49	12	54*	-2	-4	-44	24
COCCCn1c(SC(C)C(=O)NC2CC2)nc2ccccc2c1=O (stereo unspecified)	15	0	-6	.	.	3	.
COC(=O)c1sccc1NC(=O)c1c(-c2ccccc2)noc1C	14	5	12	-4	0	13	.
COc1ccccc1CNS(=O)(=O)c1ccc(-c2cc(C)no2)cc1	38	80*	60*	-1	-3	-55	48*
CC(NC(=O)CSc1ncccc1C(=O)O)C1CC2CCC1C2 (stereo unspecified)	-6	0	-11	0	-3	-31	.
SMILES	Mdm2-MdmX inh	aSyn 5UTR inh	Jurkat NFkB inh	VIM-2 inhibitor	IMP-1 inh	697 NFkB inh	Jurkat NFkB conf
O=C(/C=C/c1ccccn1)c1cc(Cl)cc(Cl)c1O	-15	-28	67*	-2	-3	-11	29
C(=C\c1ccccc1)/CSc1nnc(-c2ccccc2)n1Cc1ccco1	36	14	60*	0	-1	-41	23
COc1ccc(CNC(=O)C(OC(=O)c2ccco2)c2ccccc2F)cc1 (stereo unspecified)	28	-31	-10	-1	-3	8	.
O=C(CCC(=O)N1CCN(S(=O)(=O)c2ccc(Cl)cc2)CC1)Nc1cccc(Br)c1	29	-2	12	-3	-2	9	.
Cc1cccc(-n2ncc3c(N4CC(C)CC(C)C4)ncnc32)c1 (stereo unspecified)	-137	-109	-166	-3	-3	-199	-107
Cc1ccc(NC(=S)N2CCC(c3ccccc3)C2)c(Cl)c1 (stereo unspecified)	-83	9	-165	-4	-2	-200	-98
Nc1c(C(=O)Nc2ccc(S(=O)(=O)N3CCCC3)cc2)sc2nc3cc4c(cc3cc12)CCC4	.	-44	.	-1	1	.	.
O=C(O)/C=C/c1cn(-c2ccccc2)nc1-c1cc2ccccc2oc1=O	-86	-24	-164	-1	-1	-154	-95
O=C(Nc1ccc(N2CCOCC2)c(Cl)c1)c1cccnc1Cl	4	3	-10	0	-4	-1	.
O=C(c1ccc(Cl)c([N+](=O)[O-])c1)N1CCCc2ccccc21	22	-11	-11	1	-2	0	.
O=C(c1cc(-c2ccccc2)nc2ccccc12)N1CCCC1	-24	-8	-6	-2	-4	16	.
CCCCCN(C(=O)CCC(=O)OCCOc1ccccc1Cl)c1c(N)n(CCCC)c(=O)[nH]c1=O	17	12	-11	.	.	-27	.
Cc1ccc(C)c2c(SC(C)C(=O)NCc3ccco3)nc(-c3ccccc3)nc12 (stereo unspecified)	17	18	13	-1	-2	18	.
CCOc1cc(C(=O)N/N=C/C(Br)=C/c2ccccc2)cc(OCC)c1OCC	48	104*	58*	-3	1	-28	48
O=C(NCCCN1CCOCC1)c1ccccc1N1C(=O)[C@@H]2Cc3c([nH]c4ccccc34)C(c3cccc(Cl)c3)N2C1=O (stereo partly specified)	49	31	-1	1	-1	4	.
Cc1noc(C)c1COc1ccccc1C(=O)N1CCN(c2cccc(C(F)(F)F)c2)CC1	12	.	55*	.	.	-65	16
CCOc1ccc(C(=O)COC(=O)c2cc([N+](=O)[O-])ccc2N2CCOCC2)cc1	40	-115	53*	.	.	-23	7
C=CCC[C@H](Cc1ccc(F)cc1)C(=O)OC[C@@H](Cc1c[nH]c2ccccc12)NC(=O)[C@H](CC=C)CC(=O)NCCO	6	.	-4	.	.	2	.
O=C(O)c1cccc2c1C(=O)c1ccc(Cl)cc1S2(=O)=O	0	.	9	.	.	13	.
Nc1nc(-c2ccc(-c3ccccc3)cc2)cs1	-199	-186	-101	2	-3	-232	.
CN(C)c1ccc(C(=O)Nc2nc3c(s2)CCCC3)cc1	16	36	-194	-5	-5	-186	-117
O=[N+]([O-])c1ccc(C2=NN(CCO)C(=Nc3ccc(OC(F)(F)F)cc3)SC2)cc1	18	37	75*	-4	-1	0	11
O=C(NNS(=O)(=O)c1ccc(Br)cc1)c1cccs1	24	9	-6	-5	-2	-2	.
